{"source": "paper PMC4477354", "about": "(Diabetes, 2015)", "key": {"[1]": {"format": "in vivo, rat", "details": "rats", "in_short": "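Overnight-fasted rats, n = 8–10/dose, got NPH insulin or DET i.p. at 0, 0.1, 0.3, 1, 3 or 10 units/kg. They were anesthetized with isoflurane at 25 min and cisternal CSF drawn at 30 min, then blood collected. Insulin by ELISA (2 h at 4°C; conjugate 30 min; substrate 40 min). Glucose by glucometer in duplicate. Factorial ANOVA.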"}, "[2]": {"format": "in vivo, rat", "details": "rats, 0.5 units/kg i.p.", "in_short": "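Rats, n = 6–8/time point, overnight-fasted, were given 0.5 units/kg i.p. NPH insulin or DET. Cisternal CSF taken under isoflurane at 5, 10, 20, 40, 80, 160 or 320 min, followed by EDTA blood. Insulin by ELISA with standards from each injected insulin. Plasma glucose by glucometer in duplicate. Factorial ANOVA.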"}, "[3]": {"assay": "Food intake and body weight after third-ventricular", "format": "in vivo, rat", "details": "rats, 8 mU I3VT", "in_short": "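Rats carried a third-ventricle cannula (2.2 mm posterior to bregma, midline), checked by drinking >5 mL within 30 min after 10 ng angiotensin II. Rats (n = 16) were handled for 4 days with food removed for the last 4 h of light. In randomized crossover 1 week apart, they received 8 mU DET or NPH insulin, or 2 µL saline, 1 h before dark. Food returned at dark; intake and weight taken at 24 and 48 h. Repeated-measures ANOVA, Tukey.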"}, "[4]": {"format": "in vivo, rat", "details": "rats, 0.5 units/kg s.c.; for CSF insulin at 6, 12 and 24 h / plasma glucose at 6 h and 12 h: Ps < 0.05; for time by which plasma insulin had returned to baseline: sampled 0, 6, 12, 24, 48, 72 h", "in_short": "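Overnight-fasted rats, n = 7–8/group, received GLAR or DET 0.5 units/kg s.c. CSF (~150 µL) taken from the cisterna magna under isoflurane at 0, 6, 12, 24, 48 or 72 h, then blood collected after decapitation. Insulin by ELISA with standards from each injected insulin (450 minus 630 nm). Plasma glucose by glucometer in duplicate. Factorial ANOVA.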"}, "[5]": {"format": "in vivo, mouse", "details": "mice, 1 unit/kg s.c.; for CSF insulin at 6 and 12 h: Ps < 0.05; for time by which plasma insulin had returned to baseline: sampled 0, 6, 12, 24, 48 h", "in_short": "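Mice fasted 4 h, n = 7–8/group, given 1 unit/kg s.c. GLAR or DET. CSF (~15 µL, glass capillary) drawn from the cisterna magna under isoflurane at baseline and 6, 12, 24, 48 h, then trunk blood taken into chilled EDTA. Insulin measured by ELISA against standards made from each injected insulin. Blood-contaminated CSF discarded; factorial ANOVA.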"}, "[6]": {"assay": "Food intake, body weight and body composition", "format": "in vivo, mouse", "details": "mice, P < 0.05; for body fat compared with the saline-control group: NMR", "in_short": "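Mice were first matched by fat mass using NMR while conscious. They then received (n = 12/group) daily s.c. saline, DET or GLAR at 1 unit/kg for 6 weeks. Body weight and food intake recorded weekly; NMR body composition repeated at the end. Repeated-measures ANOVA with Tukey post hoc.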"}, "[7]": {"format": "in vivo, mouse", "details": "mice, 1 unit/kg s.c. daily for 6 weeks, n = 7-9/group, P < 0.05", "in_short": "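Mice, n = 7–9/group, were injected s.c. daily for 6 weeks with saline, GLAR or DET (1 unit/kg). CSF from the cisterna magna (isoflurane, 4-h fast) and EDTA plasma were taken 24 h after the last dose. Insulin measured by ELISA on 10 µL CSF or 5 µL plasma, against standards from the injected insulins.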"}, "[8]": {"details": "extended by albumin binding of the attached fatty acid; cited from earlier work"}, "[9]": {"test_system": "insulin receptor", "details": "mice, cited from earlier work"}, "[10]": {"details": "overweight humans, intravenous; cited from earlier work"}, "[11]": {"details": "men, plasma glucose comparably clamped; cited from earlier work"}, "[12]": {"details": "clinical trials, basal insulin replacement; cited from earlier work"}, "[13]": {"details": "1 unit/kg s.c. daily for 6 weeks"}}, "note": "Like-named read-outs stand apart in the source and are kept apart here."}
{"substance": "Insulin detemir", "values": [{"measurement": "plasma glucose after 30 min", "setting": "[1]; 0-10 units/kg i.p., 30 min postinjection, glucometer", "value": "dose-dependent decrease"}, {"measurement": "plasma insulin after 30 min", "setting": "[1]; 0-10 units/kg i.p., 30 min postinjection, insulin ELISA, n = 8-10/dose", "value": "increased at all doses"}, {"measurement": "CSF insulin after 30 min", "setting": "[1]; 0-10 units/kg i.p., CSF sampled 30 min postinjection, insulin ELISA", "value": "elevated after all doses"}, {"measurement": "dose at which apparent saturation of CSF insulin levels occurred", "setting": "[1]; i.p., 30 min postinjection", "value": "≤ 3", "unit": "units/kg"}, {"measurement": "plasma glucose levels over time", "setting": "[2]; 5-320 min, P < 0.05", "value": "relatively constant level for the duration of the experiment"}, {"measurement": "plasma glucose at 80, 160 and 320 min, DET relative to NPH", "setting": "[2]; Ps < 0.05", "value": "sustained hypoglycemia"}, {"measurement": "insulin in plasma (160 and 320 min) and CSF (320 min), DET relative to NPH", "setting": "[2]; planned comparison, P < 0.05", "value": "more prolonged elevation of insulin"}, {"measurement": "time at which CSF insulin reached baseline", "setting": "[2]; sampled up to 320 min", "value": "> 320", "unit": "min"}, {"measurement": "time at which plasma insulin was no longer elevated relative to baseline", "setting": "[2]; sampled up to 320 min", "value": "> 320", "unit": "min"}, {"measurement": "body weight after 24 h", "setting": "[3]; P < 0.05", "value": "significant weight loss"}, {"measurement": "body weight after 48 h", "setting": "[3]; P < 0.05", "value": "maintaining this weight loss"}, {"measurement": "food intake after 48 h relative to saline", "setting": "[3]; crossover, n = 16", "value": "remained significantly reduced"}, {"measurement": "food intake over 24 h relative to saline", "setting": "[3]; crossover, n = 16, P < 0.05", "value": "ate significantly less food"}, {"measurement": "CSF insulin at 48 h", "setting": "[4]", "value": "continued to have elevated CSF insulin"}, {"measurement": "CSF insulin at 6, 12 and 24 h", "setting": "[4]", "value": "comparably increased"}, {"measurement": "plasma glucose at 6 h and 12 h", "setting": "[4]", "value": "reduced"}, {"measurement": "plasma insulin at 6 h, DET compared with GLAR", "setting": "[4]; n = 7-8/group, P < 0.05", "value": "elevated more"}, {"measurement": "time by which plasma insulin had returned to baseline", "setting": "[4]", "value": "≤ 24", "unit": "h"}, {"measurement": "CSF insulin after 24 and 48 h", "setting": "[5]", "value": "elevated CSF insulin levels"}, {"measurement": "CSF insulin at 6 and 12 h", "setting": "[5]", "value": "comparably increased"}, {"measurement": "plasma insulin at 6 h, DET compared with GLAR", "setting": "[5]; n = 7-8/group, P < 0.05", "value": "elevated to a greater extent"}, {"measurement": "time by which plasma insulin had returned to baseline", "setting": "[5]", "value": "≤ 24", "unit": "h"}, {"measurement": "body fat compared with the saline-control group", "setting": "[6]; [13]", "value": "significantly lower"}, {"measurement": "cumulative food intake compared with GLAR or saline groups", "setting": "[6]; [13]", "value": "significantly lower"}, {"measurement": "CSF insulin relative to controls 24 h after the final injection", "setting": "[7]", "value": "had increased insulin"}, {"measurement": "plasma half-life", "setting": "[8]", "value": "5 to 7", "unit": "h"}, {"measurement": "uptake into the brain", "setting": "[9]; insulin in brain tissue extracts", "value": "preferential uptake of DET into the brain"}, {"measurement": "phosphorylation of the insulin receptor in hypothalamus", "setting": "[9]", "value": "selectively increased phosphorylation of the insulin receptor"}, {"measurement": "cerebrocortical activity", "setting": "[10]", "value": "increased cerebrocortical activity"}, {"measurement": "electroencephalogram activity in the frontal cortex compared with regular insulin", "setting": "[11]", "value": "significant change in electroencephalogram activity"}, {"measurement": "food intake compared with regular insulin", "setting": "[11]", "value": "significant reduction of food intake"}, {"measurement": "weight gain compared with other long-acting formulations", "setting": "[12]", "value": "less weight gain"}]}
{"substance": "insulin glargine", "values": [{"measurement": "CSF insulin at 48 h", "setting": "[4]", "value": "returned to baseline"}, {"measurement": "plasma glucose at 24 h", "setting": "[4]", "value": "remained lower"}, {"measurement": "plasma insulin at 12 h, DET compared with GLAR", "setting": "[4]; P < 0.05", "value": "higher plasma insulin"}, {"measurement": "CSF insulin at 6, 12 and 24 h", "setting": "[4]", "value": "comparably increased"}, {"measurement": "plasma glucose at 6 h and 12 h", "setting": "[4]", "value": "reduced"}, {"measurement": "time by which plasma insulin had returned to baseline", "setting": "[4]", "value": "≤ 48", "unit": "h"}, {"measurement": "CSF insulin after 24 and 48 h", "setting": "[5]", "value": "lower at 24 h and had returned to baseline by 48 h"}, {"measurement": "plasma insulin at 12 h, DET compared with GLAR", "setting": "[5]; P < 0.05", "value": "higher plasma concentrations"}, {"measurement": "CSF insulin at 6 and 12 h", "setting": "[5]", "value": "comparably increased"}, {"measurement": "time by which plasma insulin had returned to baseline", "setting": "[5]", "value": "≤ 48", "unit": "h"}, {"measurement": "body fat compared with the saline-control group", "setting": "[6]; [13]", "value": "higher"}, {"measurement": "body weight relative to saline-treated animals by week 6", "setting": "[6]; 1 unit/kg s.c. daily", "value": "increased relative to that of saline-treated animals"}, {"measurement": "plasma insulin relative to controls 24 h after the final injection", "setting": "[7]", "value": "continued to have elevated plasma insulin"}]}
